Screening data: PubChem, several laboratories
Only some compounds are listed: those with a hit (about 3.1% of all), similar ones and a draw of the others.
Apaf1 inhib = human Apaf-1 inhibition | O14727 | reconstituted apoptosome caspase-3 activity, DEVD-Rh110 fluorescence | inhibition, % at 20 µM | 330,000 compounds, 0.71% hits; active = inhibition of at least 40% at 20 µM;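 note: plate controls were DMSO wells for no effect and DEVD-CHO caspase inhibitor wells for full effect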
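Material: cell-free apoptosome with Apaf-1, procaspase-3 and caspase-9; Buffer or medium: Hepes pH 7.5 with detergent and BSA; Reagent: cytochrome c trigger plus (Z-DEVD)2-Rh110 caspase-3 substrate; Times: compound with Apaf-1, dATP, procaspase-3 30 min, then 50 min reaction, room temperature; Technique: Rh110 fluorescence intensity.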
PAFAH2 FP inh = inhibitors of human PAFAH2; recombinant PAFAH2, FP-rhodamine activity probe, fluorescence polarization; Q99487; inhibition, % at 3.39 µM; 340,000 compounds, 0.99% hits; AID 492956;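 active = inhibition above the mean over all tested compounds plus 3 SD, cut at about 30% in these data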;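 note: inhibitors block probe labeling of enzyme so polarization drops; 0% = enzyme with DMSO and 100% = wells lacking PAFAH2 protein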
PAFAH1B3 FP inh = inhibitors of human PAFAH1B3 | recombinant PAFAH1B3, FP-rhodamine probe, fluorescence polarization | inhibition, % at 3.39 µM | 340,000 compounds, 0.28% hits;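 active = inhibition above the screen-wide average of all tested compounds plus 3 SD, cut at about 25% in these data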;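 note: 0% = enzyme with DMSO only and 100% = wells lacking PAFAH1B3 protein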
Target sequence (Q15102 whole entry, looked up): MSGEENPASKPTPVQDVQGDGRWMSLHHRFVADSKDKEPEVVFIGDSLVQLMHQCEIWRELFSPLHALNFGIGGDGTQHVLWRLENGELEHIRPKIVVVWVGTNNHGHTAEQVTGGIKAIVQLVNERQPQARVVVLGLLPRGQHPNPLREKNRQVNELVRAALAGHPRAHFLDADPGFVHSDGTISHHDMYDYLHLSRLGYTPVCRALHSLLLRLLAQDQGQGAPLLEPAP
PAFAH1B2 inh = inhibitors of human PAFAH1B2; P68402; recombinant PAFAH1B2, FP-rhodamine activity probe, fluorescence polarization; inhibition, % at 3.39 µM; 340,000 compounds, 1.2% hits; AID 492953;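 active = inhibition above the mean of all tested compounds plus 3 SD, cut at about 24% in these data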;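 note: 0% = enzyme with DMSO and 100% = wells lacking PAFAH1B2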
Target sequence (P68402 whole entry, looked up): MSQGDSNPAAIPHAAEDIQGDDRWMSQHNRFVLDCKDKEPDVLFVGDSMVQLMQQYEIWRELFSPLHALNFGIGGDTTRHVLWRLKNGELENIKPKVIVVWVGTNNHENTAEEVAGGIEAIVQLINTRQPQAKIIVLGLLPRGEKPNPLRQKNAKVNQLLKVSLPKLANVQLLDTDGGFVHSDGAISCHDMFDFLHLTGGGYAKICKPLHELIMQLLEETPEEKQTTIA
pPAFAH FP inh = inhibitors of human plasma PAF acetylhydrolase (pPAFAH) | Q13093 | recombinant pPAFAH, FP-rhodamine probe fluorescence polarization | inhibition, % at 3.39 µM | 330,000 compounds, 1.5% hits;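 active = inhibition above the mean inhibition across the screen plus 3 SD, cut at about 25% in these data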;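 note: inhibitors block binding of the rhodamine activity-based probe so polarization drops; 0% = enzyme with DMSO and 100% = wells lacking pPAFAH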
Starred values were filed as active, the others as inactive.

For Cc1nc2ccc(S(=O)(=O)Nc3ccccc3C)cc2s1 the results were Apaf1 inhib -15, PAFAH2 FP inh 0, PAFAH1B3 FP inh -8, PAFAH1B2 inh 2 and pPAFAH FP inh 33*.
Screening Cc1ccc(C(=O)NCCNC(=O)c2cccnc2)cc1 returned Apaf1 inhib -2, PAFAH2 FP inh 0, PAFAH1B3 FP inh -1, PAFAH1B2 inh 0 and pPAFAH FP inh 1.
For O=C(Nc1cc(S(=O)(=O)Nc2ccc(Cl)cc2)ccc1O)c1ccc(S(=O)(=O)N2CCCCCC2)cc1 the results were Apaf1 inhib 12, PAFAH2 FP inh -11, PAFAH1B3 FP inh -5, PAFAH1B2 inh -6 and pPAFAH FP inh 30*.
For COc1ccccc1Nc1nc(-c2sc(NC(=O)c3ccccc3)nc2C)cs1 the results were Apaf1 inhib -4, PAFAH2 FP inh -9, PAFAH1B3 FP inh -3, PAFAH1B2 inh 0 and pPAFAH FP inh 5.
For O=C(CNC(=O)c1ccccc1)N/N=C/c1cc(Br)ccc1O the results were Apaf1 inhib -14, PAFAH2 FP inh 4, PAFAH1B3 FP inh 10, PAFAH1B2 inh 27* and pPAFAH FP inh 9.
Screening NC(=O)c1cc(N)ccc1N1CCCC1 returned Apaf1 inhib 44*, PAFAH2 FP inh -5, PAFAH1B3 FP inh 7, PAFAH1B2 inh -2 and pPAFAH FP inh 4.
O=C1/C(=C\c2ccco2)SC(=S)N1Cc1ccccc1 was read as Apaf1 inhib 12, PAFAH2 FP inh 17, PAFAH1B3 FP inh 10, PAFAH1B2 inh -7 and pPAFAH FP inh 25*.
Screening CCOC(=O)Cn1c(=O)oc2cc(S(=O)(=O)NC3CCCCC3)ccc21 returned Apaf1 inhib 3, PAFAH2 FP inh -1, PAFAH1B3 FP inh -8, PAFAH1B2 inh 5 and pPAFAH FP inh 6.
For CCOc1ccc(NS(=O)(=O)c2ccc(C(=O)N3CCC3)cc2)cc1 the results were Apaf1 inhib 13, PAFAH2 FP inh -5, PAFAH1B3 FP inh 5, PAFAH1B2 inh 1 and pPAFAH FP inh 46*.
`CCCCCCN(C(=O)CCl)c1ccccc1` gave Apaf1 inhib -13, PAFAH2 FP inh 10, PAFAH1B3 FP inh 2, PAFAH1B2 inh 8 and pPAFAH FP inh 1.
N#Cc1ccsc1NC(=O)CN1C(=O)NC2(CCCC2)C1=O was read as Apaf1 inhib -8, PAFAH2 FP inh 17, PAFAH1B3 FP inh 9, PAFAH1B2 inh 3 and pPAFAH FP inh 27*.
Screening O=C(O)c1cc(-c2cccc(Cl)c2)nc2nc(N3CCCCC3)sc12 returned Apaf1 inhib 19, PAFAH2 FP inh 12, PAFAH1B3 FP inh 27*, PAFAH1B2 inh 82* and pPAFAH FP inh 0.
For CC1CCCC(C)N1C(=O)COC(=O)Cc1c[nH]c2ccccc12 (configuration not stated) the results were Apaf1 inhib 7, PAFAH2 FP inh 0, PAFAH1B3 FP inh 5, PAFAH1B2 inh 5 and pPAFAH FP inh 1.
`COc1ccccc1NC(=O)CN1CCN(CC(=O)Nc2ccc(F)cc2F)CC1` gave Apaf1 inhib 5, PAFAH2 FP inh 1, PAFAH1B3 FP inh 2 and PAFAH1B2 inh 0.
COc1cccc(/C=C/C(=O)OCC(=O)NCc2ccco2)c1 was read as Apaf1 inhib 7, PAFAH2 FP inh 29, PAFAH1B3 FP inh -2, PAFAH1B2 inh 0 and pPAFAH FP inh 11.
`Cn1cnc2cc(NCc3ccc(Cl)cc3)ccc21` gave Apaf1 inhib 11, PAFAH2 FP inh 0, PAFAH1B3 FP inh 3, PAFAH1B2 inh 43* and pPAFAH FP inh 1.
Screening Cc1c(NC(=O)C23CC4CC(CC(C)(C4)C2)C3)c(=O)n(-c2ccccc2)n1C returned Apaf1 inhib 3, PAFAH2 FP inh 50*, PAFAH1B3 FP inh 4, PAFAH1B2 inh 35* and pPAFAH FP inh 3.
`CCN(CC)c1ccc(/C=C2/C(=O)c3ccc(C(=O)O)cc3C2=O)cc1` gave PAFAH2 FP inh 18, PAFAH1B3 FP inh -7, PAFAH1B2 inh -8 and pPAFAH FP inh 28*.
Screening Cc1c(Cl)cnc(NC(=O)COC(=O)C2CC3CCCC(C2)C3=O)c1Cl (configuration not stated) returned Apaf1 inhib 13, PAFAH2 FP inh 22, PAFAH1B3 FP inh 0, PAFAH1B2 inh 0 and pPAFAH FP inh 6.
For CC(NC(=O)COC(=O)c1cc(NS(=O)(=O)c2ccc(Cl)c([N+](=O)[O-])c2)ccc1O)C1CC2CCC1C2 (configuration not stated) the results were Apaf1 inhib 13, PAFAH2 FP inh 25, PAFAH1B3 FP inh 4, PAFAH1B2 inh 22 and pPAFAH FP inh 28*.
Screening CCOC(=O)c1nnsc1N returned Apaf1 inhib -25, PAFAH2 FP inh 2, PAFAH1B3 FP inh 2, PAFAH1B2 inh 0 and pPAFAH FP inh 2.
Screening O=C(NNC(=O)C12CC3CC(CC(C3)C1)C2)c1cccc([N+](=O)[O-])c1 returned Apaf1 inhib -1, PAFAH2 FP inh 1, PAFAH1B3 FP inh 6, PAFAH1B2 inh 30* and pPAFAH FP inh 6.
For NC(=O)c1ccc(Oc2ccc3c(c2)CCC3)c([N+](=O)[O-])c1 the results were Apaf1 inhib 19, PAFAH2 FP inh -1, PAFAH1B3 FP inh 4, PAFAH1B2 inh 5 and pPAFAH FP inh 14.
For Cn1c(SCc2ccc(Br)cc2)nnc1-c1cccs1 the results were Apaf1 inhib 0, PAFAH2 FP inh 0, PAFAH1B3 FP inh -1, PAFAH1B2 inh 24* and pPAFAH FP inh 2.
NS(=O)(=O)c1ccc(NC(=O)CSc2nc3ccccc3nc2N2CCOCC2)cc1 was read as Apaf1 inhib -1, PAFAH2 FP inh 0, PAFAH1B3 FP inh 9, PAFAH1B2 inh 1 and pPAFAH FP inh 23.
Screening COC(=O)C(C)Oc1ccc2c3c(c(=O)oc2c1)CCCCC3 (configuration not stated) returned Apaf1 inhib -4, PAFAH2 FP inh 3, PAFAH1B3 FP inh -1, PAFAH1B2 inh 1 and pPAFAH FP inh 28*.
`N#Cc1cc(N2CCCCC2)c([N+](=O)[O-])cc1C#N` gave Apaf1 inhib -4, PAFAH2 FP inh -1, PAFAH1B3 FP inh -4, PAFAH1B2 inh 1 and pPAFAH FP inh 2.
`N#C/C(=C(/O)COC(=O)c1ccc(C#N)cc1)c1nc2ccccc2s1` gave Apaf1 inhib 6, PAFAH2 FP inh 12, PAFAH1B3 FP inh 8, PAFAH1B2 inh 6 and pPAFAH FP inh 25*.
Screening COC(=O)c1ccc(NC(=O)CCN2C(=O)NC(C)(C)C2=O)cc1 returned Apaf1 inhib 0, PAFAH2 FP inh -6, PAFAH1B3 FP inh 1, PAFAH1B2 inh 1 and pPAFAH FP inh 0.
For CC(C)(C)C(=O)Nc1nnc(SCC(=O)NC2CCCC2)s1 the results were Apaf1 inhib 8, PAFAH2 FP inh -3, PAFAH1B3 FP inh -1, PAFAH1B2 inh 0 and pPAFAH FP inh 0.
